Sampled rows, rich in hits. Any-hit rate of the full collection: about 0.41%.
ABCB1 block = blocks JC-1 efflux by human ABCB1 transporter | P08183 | CCRF-Adr cells, flow cytometry | inhibition, % at 6.6 µM | 0.067% of 190,000 active; in the data active = inhibition above about 40%;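 also: 0% = vehicle and 100% = reference inhibitor; higher value means more JC-1 retained so stronger ABCB1 efflux block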
Target sequence (P08183 whole entry, looked up): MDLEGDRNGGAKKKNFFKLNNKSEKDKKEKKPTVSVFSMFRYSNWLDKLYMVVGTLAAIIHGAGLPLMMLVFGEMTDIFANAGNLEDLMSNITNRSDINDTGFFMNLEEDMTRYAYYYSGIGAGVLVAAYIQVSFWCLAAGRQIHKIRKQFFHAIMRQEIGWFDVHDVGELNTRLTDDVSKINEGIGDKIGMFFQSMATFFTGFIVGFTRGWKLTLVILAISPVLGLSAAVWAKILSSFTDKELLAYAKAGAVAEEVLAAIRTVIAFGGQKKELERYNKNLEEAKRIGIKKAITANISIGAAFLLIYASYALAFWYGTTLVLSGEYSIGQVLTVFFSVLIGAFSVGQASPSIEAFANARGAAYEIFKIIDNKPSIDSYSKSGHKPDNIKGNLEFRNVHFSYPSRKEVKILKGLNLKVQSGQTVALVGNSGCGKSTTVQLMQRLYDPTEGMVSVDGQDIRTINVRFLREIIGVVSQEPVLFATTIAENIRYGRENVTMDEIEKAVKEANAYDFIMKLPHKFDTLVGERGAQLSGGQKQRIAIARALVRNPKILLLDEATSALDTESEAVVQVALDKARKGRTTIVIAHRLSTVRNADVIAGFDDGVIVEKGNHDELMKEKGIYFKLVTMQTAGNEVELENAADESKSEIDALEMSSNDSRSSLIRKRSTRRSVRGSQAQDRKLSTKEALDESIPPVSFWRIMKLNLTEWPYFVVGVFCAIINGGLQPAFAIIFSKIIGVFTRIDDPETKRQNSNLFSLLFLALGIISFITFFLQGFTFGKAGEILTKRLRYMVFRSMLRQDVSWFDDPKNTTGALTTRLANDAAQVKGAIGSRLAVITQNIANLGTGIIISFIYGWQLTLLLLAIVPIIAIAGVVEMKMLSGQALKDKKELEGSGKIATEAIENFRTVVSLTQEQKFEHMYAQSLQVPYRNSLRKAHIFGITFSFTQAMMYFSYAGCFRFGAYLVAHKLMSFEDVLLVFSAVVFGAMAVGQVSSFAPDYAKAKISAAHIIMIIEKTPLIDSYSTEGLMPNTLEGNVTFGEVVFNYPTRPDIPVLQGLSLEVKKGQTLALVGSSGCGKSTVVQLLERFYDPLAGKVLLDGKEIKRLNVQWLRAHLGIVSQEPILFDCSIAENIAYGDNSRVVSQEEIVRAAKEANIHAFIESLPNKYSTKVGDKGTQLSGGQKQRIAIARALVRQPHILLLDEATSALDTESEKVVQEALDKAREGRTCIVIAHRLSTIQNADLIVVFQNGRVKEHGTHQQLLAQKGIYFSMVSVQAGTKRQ
TNAP inh hi DEA = inhibitors of human TNAP at high phosphate acceptor concentration | purified TNAP, CDP-star luminescence, 1 M DEA | inhibition, % at 20 µM | 0.03% of 200,000 active | AID 1135;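 active = over 50% inhibition of tissue-nonspecific alkaline phosphatase at 20 µM in the single-dose screen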;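 also: plate controls were DMSO wells for no effect and EDTA-quenched wells as full inhibition for full effect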
TNAP act hiacc = activators of human TNAP at high phosphate acceptor concentration; 200,000 tested, under 10 active; P05186; activation factor at 20 µM; purified TNAP, CDP-star luminescence, 1 M DEA, 30 min; stronger effect = higher value; 0 = EDTA background, 1 = DMSO-only activity;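 active = activation factor at least 2 at 20 µM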
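Test system – human TNAP · Doses – 20 µM single point · Incubation – 30 min, room temperature · Signal – luminescent substrate turnover signal · Read-out basis – activation factor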
ABCG2 inh = blocks JC-1 efflux by human ABCG2 transporter; IgMXP3 cells, flow cytometry; inhibition, % at 6.6 µM; 0.1% of 190,000 active; AID 1325;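 active = inhibition above 80%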;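 also: 0% = DMSO and 100% = nicardipine control wells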
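Read-out basis: Efflux inhibition in percent versus controls | Test system: ABCG2 IgMXP3 and barcoded ABCB1 CCRF-Adr cell mix | Quantity: 3 million cells/mL in well | Schedule: 10 min at 25 °C | Control set: Nicardipine as high control, DMSO as low control | Reagent: JC-1 as fluorescent efflux pump substrate | Signal: Flow cytometry of retained JC-1 fluorescence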
TNAP inh no acc = inhibitors of human TNAP without phosphate acceptor; AID 1012; P05186; inhibition, % at 20 µM; purified TNAP, CDP-star luminescence, 30 min; 0.26% of 200,000 active;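 active = tissue-nonspecific alkaline phosphatase inhibition above about 50% at 20 µM in the single-dose screen, limit read from the data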;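 also: 0% = DMSO negative control and 100% = EDTA positive control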
Numbers without * were called inactive.

SMILES | ABCB1 block | TNAP inh hi DEA | TNAP act hiacc | ABCG2 inh | TNAP inh no acc
COC(=O)c1cc(-c2ccccc2)n[nH]1 | -5 | 2 | 1 | -6 | 92*
CCOc1ccccc1NC(=O)COC(=O)CC(NC(N)=O)c1ccc(Cl)cc1 (stereo not given) | 0 | -6 | 1.1 | 1 | -12
O=C(Cc1c[nH]c2ccccc12)NC1(C(=O)NC2CCCC2)CCCCC1 | 0 | -4 | 1 | -1 | -10
O=C(N/N=C/c1c[nH]c2ccccc12)c1cc(-c2ccc3ccccc3c2)n[nH]1 | 0 | 5 | 0.9 | -2 | 3
COc1ccc(C(=O)C2CCCN(C(=O)c3n[nH]c4c3CCCC4)C2)cc1OC (stereo not given) | 0 | -3 | 1 | 0 | 60*
O=Cc1cn[nH]c1-c1ccccc1 | 1 | -3 | 1 | 2 | 75*
O=C1N=C(N2CCCC2C(=O)O)S/C1=C\c1ccco1 (stereo not given) | 1 | -1 | 1 | 6 | -15
COc1ccc(OC)c(NC(=O)CSc2ncccc2C(=O)O)c1 | 1 | -2 | 1 | 1 | -11
CC1CCCN(C(=O)CSc2nc3ncccc3[nH]2)C1 (stereo not given) | 0 | -5 | 1 | 3 | 53*
CCc1nnc(NC(=O)c2ccc(S(=O)(=O)N3CCCCCC3)cc2)s1 | 1 | -8 | 1.1 | 15 | -12
CC(C)CSc1n[nH]c(N)n1 | 0 | -1 | 1 | 1 | 50*
Cn1cc(CNCc2cnc3ccccn23)c(-c2ccc(Oc3ccccc3)cc2)n1 | 2 | 39 | 0.6 | 2 | 74*
O=C(COc1nncc2ccccc12)NCC(F)(F)F | 1 | -7 | 1.1 | 4 | -12
Cc1nnc(SCC(=O)N2CCc3ccccc32)s1 | 43* | 0 | 1 | 5 | -9
CCOC(=O)C1(CCc2ccccc2)CCN(C(=O)CN2C(=O)CSC2=O)CC1 | 1 | -4 | 1 | 0 | -2
C/C(=N\NC(=O)c1cccc(N/N=C(\C)c2cc(O)ccc2O)c1)c1cc(O)ccc1O | -1 | 1 | 1 | -4 | 76*
O=C1C2C3C=CC(C3)C2C(=O)N1c1n[nH]c(-c2cccnc2)n1 (stereo not given) | 1 | -2 | 1 | 3 | 59*
Oc1ccc(N=Nc2nc(-c3ccccc3)c(-c3ccccc3)[nH]2)cc1 | -1 | 58* | 0.4 | -14 | 49
COc1ccccc1N1CCN(CCCC(=O)c2ccc(F)cc2)CC1 | 2 | -8 | 1.1 | 6 | -14
CCCc1n[nH]c2c1C(=O)CC(C)(C)C2 | 0 | -4 | 1 | 3 | 64*
CCCCN(CC)c1nc(N)c(C#N)c(CC#N)c1C#N | 0 | -5 | 1.1 | 0 | 24
N#CC1=C(N)Oc2n[nH]c(-c3ccccc3)c2C1c1ccncc1 (stereo not given) | 0 | -3 | 1 | -2 | 53*
CCC(C)c1ccccc1NC(=O)C(C)N(C)Cc1cccc(OC)c1 (stereo not given) | 3 | -4 | 1 | 11 | -12
COC(=O)c1cc(-c2ccc(Cl)cc2)n[nH]1 | 0 | -6 | 1.1 | 6 | 87*
COCCSc1ccccc1C(=O)Nc1ccccc1C#N | 0 | -5 | 1.1 | 5 | -12
SMILES | ABCB1 block | TNAP inh hi DEA | TNAP act hiacc | ABCG2 inh | TNAP inh no acc
O=C(Nc1cccc(Br)c1)c1ccc(OC2CSC2)cc1 | 0 | -5 | 1.1 | 0 | -5
COCc1ccc(C(=O)N2CCCC(CCC(=O)NCc3ccccc3F)C2)o1 (stereo not given) | 2 | -6 | 1.1 | 6 | -7
O=C(/C=C/c1ccc([N+](=O)[O-])cc1)Nc1ncc([N+](=O)[O-])s1 | -1 | 20 | 0.8 | 3 | 14
CC1(C)CC(=O)c2c(-c3cccs3)n[nH]c2C1 | -3 | 8 | 0.9 | -7 | 88*
Oc1ccc(N=Nc2n[nH]c(-c3ccccc3)n2)cc1 | -1 | 31 | 0.7 | -4 | 74*
COc1ccc(OC)c(C2C(C(=O)Nc3nc4ccccc4s3)=C(C)NC3=C2C(=O)CCC3)c1 (stereo not given) | 6 | -8 | 1.1 | 11 | 0
CCCCN1C(=O)/C(=C/C=C2\SCCN2C)SC1=S | 2 | 52* | 0.5 | 8 | 43
COC(=O)C1=C(C)N(CCc2cc(OC)c(OC)c(OC)c2)C(=O)N[C@H]1c1ccc(Br)cc1 | 4 | -3 | 1 | 19 | -9
C=CCSc1n[nH]c(-c2ccccc2)n1 | -1 | -2 | 1 | 3 | 76*

Source: PubChem BioAssay
